SR-BI uptake up = activators of SR-BI mediated HDL lipid uptake; 320,000 tested, 0.096% active; activation, % at 12.5 µM; CHO ldlA[mSR-BI] cells, DiI-HDL uptake fluorescence, 3 h; 100 = double the neutral-control signal;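 active = mean replicate activation of at least 60% and every replicate at or above 60%; inconclusive = mean or all-replicate condition met, but not both; inactive = mean below 60% and not all replicates reaching 60%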;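 also: 0% = median plate neutral-control signal and 100% = twice that signal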
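system = CHO ldlA[mSR-BI] cells, LDL receptor-null, SR-BI overexpressing | medium = Ham's F12 with 0.5% BSA, HEPES 25 mM, pH 7.4 | probe or stimulus = DiI-HDL 10 µg/mL | compound dosing = single-point compound dose | incubation = compound exposure 3 h, 37 °C | technique = DiI fluorescence, bottom read | read-out = cell-associated DiI fluorescence as measure of HDL uptake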
SR-BI HDL uptake = blocks mouse SR-BI lipid uptake from DiI-HDL. Q61009. ldlA[mSR-BI] CHO cells, DiI-HDL uptake fluorescence, 3 h. inhibition, % at 12.5 µM. 320,000 tested, 0.96% active. AID 488896;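 active = mean replicate inhibition of at least 70% and a set share of replicates each scoring 70 or more; inconclusive = meets just one of the two criteria; inactive = fails both criteria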;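 also: 0% = median of neutral control wells and 100% = median of positive control wells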
CDK5 inh = blocks human CDK5/p35 kinase activity; Q00535+Q15078; Recombinant CDK5/p35, ADP-Glo luminescence, 60 min; inhibition, % at 10 µM; 330,000 tested, 0.01% active;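 active = highest replicate inhibition of at least 50% and at least 75% of replicates reaching 50%; inconclusive = only one of the two criteria met; inactive = both criteria failed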;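 also: plate controls were DMSO neutral control for no effect and GW8510 at 10 µM for full effect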
Target sequence (Q00535 whole entry, looked up): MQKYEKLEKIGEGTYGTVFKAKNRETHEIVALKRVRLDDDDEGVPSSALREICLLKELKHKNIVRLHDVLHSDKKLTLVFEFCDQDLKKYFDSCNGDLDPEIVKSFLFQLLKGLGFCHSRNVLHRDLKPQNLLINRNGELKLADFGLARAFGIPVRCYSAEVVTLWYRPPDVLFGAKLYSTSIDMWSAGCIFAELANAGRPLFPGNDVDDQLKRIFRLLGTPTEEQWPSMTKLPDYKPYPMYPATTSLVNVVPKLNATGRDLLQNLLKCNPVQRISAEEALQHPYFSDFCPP
Target sequence (Q15078 whole entry, looked up): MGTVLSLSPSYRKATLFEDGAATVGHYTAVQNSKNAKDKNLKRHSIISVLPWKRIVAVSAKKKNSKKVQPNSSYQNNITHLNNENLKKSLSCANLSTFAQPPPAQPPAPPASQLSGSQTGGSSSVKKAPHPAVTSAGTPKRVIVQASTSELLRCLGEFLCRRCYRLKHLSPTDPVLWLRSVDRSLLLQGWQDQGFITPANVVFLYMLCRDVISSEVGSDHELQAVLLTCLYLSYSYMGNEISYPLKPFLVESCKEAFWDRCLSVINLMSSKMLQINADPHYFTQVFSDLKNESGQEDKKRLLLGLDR
dFosB activator = mouse delta FosB homodimer activation; P13346; purified delta FosB, TAMRA-CDK5 oligo fluorescence polarization; percent of positive-control signal above neutral wells; activation, % at 25 µM; 340,000 tested, 0.99% active;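 active = mean activation above about 17%, with every replicate also reaching it, limit read from the data, passing the limit was not always enough; inconclusive = only one of the two conditions met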
DiI quench = quenches DiI-HDL fluorescence, an SR-BI assay artifact; AID 540326; shares compounds with SR-BI HDL uptake; 470 tested, 20% active; AC50, µM (top dose mostly 35 µM), inactives show top-dose activity change, negative = quenching; cell-free DiI-HDL fluorescence quenching, 30 min;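 active = quenching, a falling signal, with AC50 below a set limit tied to the top valid dose, actives reach about 32 µM in these data; inconclusive = no clear call, values can overlap the other calls; inactive = rising signal, and the rest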
Active calls of the source: *; ? = inconclusive; . = not tested or not shown. A selection: hits, their analogues and other compounds. The true share with any hit is near 2%.

SMILES	SR-BI uptake up	SR-BI HDL uptake	CDK5 inh	dFosB activator	DiI quench
CC(OC(=O)Cc1ccc(F)cc1)C(=O)NCc1ccc2c(c1)OCO2 (stereo not drawn)	36.8	-36.8	-0.5	-2.1	.
CC(=O)c1cc(C#N)c(SCc2ccccc2C#N)nc1C	-74.7	74.7*	-2.0	-2.2	-1.0%
Cc1cc(Cl)ccc1NC(=O)C1COc2ccccc2O1 (stereo not drawn)	10.0	-10.0	-0.2	6.4	.
O=C(NNC(=O)c1cc(Br)ccc1O)c1csc(N2CCOCC2)n1	-128.0	128.0*	0.8	-1.6	1µM*
CN(C(=O)COC(=O)c1c[nH]c(=O)[nH]c1=O)C1CCCCC1	-78.8	78.8*	0.4	-7.8	-1.3%
CCOCCOC(=O)c1[nH]c2c(c1C)C(=O)CC(c1cccs1)C2 (stereo not drawn)	-75.2	75.2*	1.1	3.0	-1.3%
CCN(CC)CCCN1C=C2C(=O)C(C)(OC(=O)C3CCCC3)C(=O)C=C2C=C1c1ccsc1 (stereo not drawn)	19.2	-19.2	-0.1	-2.2	.
CC1CCN(S(=O)(=O)c2c[nH]c(=O)[nH]c2=O)CC1	12.5	-12.5	-2.2	-3.0	.
COc1cc(/C=N/NC(=O)c2cccs2)ccc1OCc1ccccc1	-42.7	42.7	0.8	6.4	.
Cc1sc2nc(CSC(C)C(=O)N3CCOCC3)[nH]c(=O)c2c1C (stereo not drawn)	12.6	-12.6	-0.5	-4.1	.
Cc1ccc(C)c(OCCC(=O)OCC(=O)NCCc2ccc(S(N)(=O)=O)cc2)c1	12.4	-12.4	-4.2	-0.2	.
O=C(O)c1ccc(-n2nc(C(F)(F)F)c3c2CCCC3)cc1	13.5	-13.5	0.3	3.5	.
COc1cccc(CC(=O)OCC(=O)N(C)CC(=O)Nc2ccc(Cl)c(C(F)(F)F)c2)c1	-3.9	3.9	6.9	-2.4	.
Cc1cc(C)c(C)c(S(=O)(=O)N2CCN(CC(=O)NC(=O)NCc3ccccc3)CC2)c1C	-73.9	73.9*	1.3	-10.7	0.5%
C=CCN(CC=C)C(=O)COn1nnc2ccc(S(=O)(=O)N3CCOCC3)cc21	-17.0	17.0	-1.8	-3.5	-4.1%
CCn1c(SCC(=O)O)nnc1-c1ccccc1OC	-5.9	5.9	0.7	2.5	.
COC(=O)Cn1c(=NC(=O)c2cc(OC)cc(OC)c2)sc2cc(OC)ccc21	-62.0	62.0	0.6	11.7	.
COc1ccccc1/C=C/C(=O)OCC(=O)NC1CCS(=O)(=O)C1 (stereo not drawn)	3.7	-3.7	-1.7	-3.7	.
COc1ccc2sc(-c3ccc(N(C)C)cc3)c(C#Cc3cncn3C)c2c1	-77.4	77.4*	0.4	-14.6	2.22µM*
COc1ccc(C2/C=C\CN(S(=O)(=O)c3ccc(-c4ccccc4)cc3)CC(=O)N2Cc2ccc(F)cc2)cc1 (stereo not drawn)	-81.2	81.2*	1.2	-1.3	-5.2%
Cc1ccnc(NC(=S)NC(=O)c2cncc(Br)c2)c1	-0.1	0.1	1.5	-7.1	.
CCOC(=O)C1CCN(C(=O)Cn2nc(C)n3nc(-c4ccc(OC)cc4)cc3c2=O)CC1	-60.8	60.8	2.4	-1.0	-0.7%
CC(C)c1nnc(NC(=O)CCC(=O)N2CCN(C3c4ccccc4-c4ccccc43)CC2)s1	-73.1	?	0.4	-10.4	-2.5%
CS(=O)(=O)N(CC(=O)N/N=C/c1cccc2c1OCCO2)c1ccccc1Br	-31.1	31.1	-0.5	-14.7	.
COc1cc(Cl)c(C)cc1NC(=O)CSc1ccc(C)cc1	-30.8	30.8	-0.5	-0.6	.
SMILES	SR-BI uptake up	SR-BI HDL uptake	CDK5 inh	dFosB activator	DiI quench
S=C(c1cn(Cc2ccc(Br)cc2)c2ccccc12)N1CCOCC1	9.0	-9.0	-0.8	-4.6	.
CC(=O)c1ccc(NC(=O)Cn2cnc(S(=O)(=O)N3CCOCC3)c2)cc1	11.6	-11.6	1.5	3.5	.
CC(C)n1cc(/C=C2/NC(=O)N(c3cccc(Cl)c3)C2=O)c2ccccc21	-65.9	65.9	-1.7	-2.6	.
COc1ccccc1CNC(=O)c1ccc(OCc2c(C)noc2C)c(OC)c1	-53.6	53.6	0.2	-4.8	.
COC(=O)c1ccc(CNC(=O)c2ccc(OC)c(S(=O)(=O)NC3CCCC3)c2)cc1	-26.7	26.7	1.1	-12.0	.
O=C(Nc1cc(S(=O)(=O)Nc2ccc(Cl)cc2)ccc1O)c1ccc(S(=O)(=O)N2CCCCCC2)cc1	-6.3	6.3	0.8	14.6	.
CCCCC(=O)Nc1c2c(nn1-c1ccc(C)cc1)CS(=O)(=O)C2	31.1	-31.1	-0.4	-5.9	.
COc1ccc(NC2CCCN(C(=O)CSc3ccncc3)C2)cc1 (stereo not drawn)	9.9	-9.9	-1.7	-0.2	.
O=C(N[C@@H]1C/C=C\C[C@H](CC(=O)N(CCO)Cc2ccccc2)C(=O)N[C@@H](Cc2ccccc2)COC1=O)OCC1c2ccccc2-c2ccccc21	-45.8	45.8	-2.2	-9.4	.
CC(C)C(=O)Nc1sc2c(c1-c1nc3ccccc3[nH]1)CCCC2	-101.3	101.2*	-0.5	-9.4	21.5µM*
COc1ccccc1NC(=O)Nc1nc(CC(=O)N2CCN(c3ccccc3)CC2)cs1	-71.1	?	-0.7	6.0	.
COc1ccc2sc(-c3ccc(N(C)C)cc3)c(C#CC(C)(C)O)c2c1	-103.0	103.0*	1.0	-0.4	2.91µM*
O=C(Nc1ccc2c(c1)OCCO2)c1ccccn1	6.1	-6.1	5.2	-11.9	.
CC(=O)c1ccc(N2CCN(C(=O)/C=C/c3ccc(S(=O)(=O)NCc4ccco4)cc3)CC2)cc1	-88.1	88.1*	0.7	-11.4	-3.0%
C#CC(CC)(CC)NC(=O)c1cc(S(=O)(=O)N2CCCCC2)ccc1N1CCOCC1	2.2	-2.2	1.8	-5.2	.
Cc1ccc2nc(-c3ccc(NC(=O)COC(=O)c4ccc([N+](=O)[O-])o4)cc3)sc2c1	-4.8	4.9	-0.5	-8.6	.
COC(=O)[C@]1(CC(C)C)N[C@H](c2ccc(-c3cccc(Cl)c3)cc2)[C@@H]2C(=O)N(C)C(=O)[C@@H]21	-74.4	74.4*	1.0	6.8	-1.3%
CCN1C(=O)/C(=C2/Sc3ccccc3N2CC)SC1=S	-17.4	17.4	0.2	-5.1	.
O=C1/C(=C/c2cccs2)SC(=S)N1CCC(=O)N1CCCCC1CCO (stereo not drawn)	-7.7	7.7	0.0	-8.3	.
CC(=O)Oc1ccc(C(=O)Nc2cccc(C(=O)NC(C)(C)C)c2)cc1	-29.4	29.4	2.9	-3.9	.

High-throughput results as filed in PubChem BioAssay.
